The array DNA melting data of Ke et al. (doi:10.1101/2024.01.08.574731)

Experiments:
[1] = folding enthalpy; higher = less favourable; fluorescence melt of hairpins on a sequencing array, two-state fit; details: sodium 0.088 M
Procedure, shortened: (§1)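 Folding enthalpy and melting temperature were estimated with bootstrapped two-state fits and combined across four replicates by inverse-variance weighting, with fitted temperatures raised by 9.35 °C to match UV melts. The data were Cy3 fluorescence of library hairpins, with annealed Cy3 and quencher oligos, on a sequenced MiSeq flow cell in 50 mM Na-HEPES pH 8.0, 25 mM NaCl, imaged in 2.5 °C steps up to 60 °C and normalised to pre-quench Cy3 and control constructs.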

[2] = melting temperature; fluorescence melt of hairpins on a sequencing array, two-state fit, raised by 9.35 °C to match UV melts; details: sodium 0.088 M
Procedure, shortened: as §1

| Sequence | folding enthalpy [1] | Tm [2] |
| --- | --- | --- |
| GTATGTACGAAAGTATAC (((..(((....)))))) | -11.4 kcal/mol | 31 °C |
| GTCACCGAAAGGTCGGAC ((((((....)))..))) | -16 kcal/mol | 34.3 °C |
| GATCCTGGAAGGATC ((((((...)))))) | -31.6 kcal/mol | 62.8 °C |
| GTTTAGCGAAAGCTGAAC (((.(((....))).))) | -30.4 kcal/mol | 51.3 °C |
| GATCCACGATTGGATC ((((((....)))))) | -37 kcal/mol | 48 °C |
| GATCATATACATGATC ((((((....)))))) | -32.9 kcal/mol | 48.1 °C |
| GCACACGAAAGTGTGTGC ((((((....)))..))) | -18.9 kcal/mol | 68.2 °C |
| GAGGACGGAAACATCCTC (((((.(....).))))) | -26.7 kcal/mol | 38.3 °C |
| GATAACGGAAACGTTATC (((((((....))))))) | -47.8 kcal/mol | 56.4 °C |
| GAAGCCGAAAGGCCTTTC ((((((....)))..))) | -9.88 kcal/mol | 35.9 °C |
| GAGCGAGGAAACTTGCTC ((((.((....)).)))) | -25.1 kcal/mol | 52.2 °C |
| GATCCTCGCAAGGATC ((((((....)))))) | -32.6 kcal/mol | 54.8 °C |
| GATCTATCGGTAGATC ((((((....)))))) | -24.7 kcal/mol | 39.1 °C |
| GTCATTCCGAAAGGAGAC (((..(((....)))))) | -10.2 kcal/mol | 29.2 °C |
| GGATTCACGAAAGTGTCC (((..(((....)))))) | -12.5 kcal/mol | 29.8 °C |
| GGCGGCGAAAGCCCAGCC ((((((....)))..))) | -18.5 kcal/mol | 57.8 °C |
| GTTTGAGGAAACCCAAAC (((((.(....).))))) | -30.3 kcal/mol | 36.8 °C |
| GCCGCCGAAAGGCGCGGC ((((((....)))..))) | -11.2 kcal/mol | 69.3 °C |
| GTGTACCGAAAGGTTCAC (((.(((....))).))) | -35.8 kcal/mol | 53.1 °C |
| GATCAAAAGCTTGATC ((((((....)))))) | -25.6 kcal/mol | 38 °C |
| GACCTCACGAAAGTGGTC (((..(((....)))))) | -20.7 kcal/mol | 37.4 °C |
| GTGATCGGAAACGGTCAC ((((.((....)).)))) | -42.8 kcal/mol | 55 °C |
| GATCTAATTATAGATC ((((((....)))))) | -29 kcal/mol | 37.9 °C |
| GTACGCGGAAACGCATAC (((.(((....))).))) | -19.6 kcal/mol | 39.9 °C |

| Sequence | folding enthalpy [1] | Tm [2] |
| --- | --- | --- |
| GTACCAGGAAACTGGCAC ((.((((....)))).)) | -21.1 kcal/mol | 42.1 °C |
| GGGGTGGGAAACCATCCC (((.(((....))).))) | -41.7 kcal/mol | 56.6 °C |
| GTGGCACGAAAGTGCAC (((.(((....)))))) | -11 kcal/mol | 52.1 °C |
| GATTAACGAAAGTTATC (((.(((....)))))) | -13.2 kcal/mol | 31.3 °C |
| GGGGTGCGAAAGCATCCC (((.(((....))).))) | -28.5 kcal/mol | 68.4 °C |
| GGAGAGACGAAAGTCTCC (((..(((....)))))) | -9.49 kcal/mol | 44 °C |
| GACGCGGGAAACTGCGTC (((((.(....).))))) | -35.2 kcal/mol | 64 °C |
| GCGTTCTACGC ((((...)))) | -22.5 kcal/mol | 58.2 °C |
| GTAACCGAAAGGTTTTAC ((((((....)))..))) | -8.83 kcal/mol | 29.2 °C |
| GGATTGGGAAACTAGTCC (((.(.(....).).))) | -23.6 kcal/mol | 27.3 °C |
| GTTACGGGAAACCGTAAC (((((((....))))))) | -46 kcal/mol | 60.5 °C |
| GTGTTGGGAAACCAGCAC (((.(((....))).))) | -43.9 kcal/mol | 51.4 °C |
| GCGATACTCGC ((((...)))) | -22.8 kcal/mol | 49.3 °C |
| GCAGTGGGAAACTACTGC (((((.(....).))))) | -37.9 kcal/mol | 54.2 °C |
| GCGGAGCGAAAGCACAGC ((.(.((....)).).)) | -17.4 kcal/mol | 58 °C |
| GCGAAGCGAAAGCCTGGC ((.(.((....)).).)) | -5.56 kcal/mol | 34.1 °C |
| GCACTGCGAAAGCAGAGC ((.((((....)))).)) | -20.7 kcal/mol | 65.9 °C |
| GGATGTGGAAACGCATCC (((((.(....).))))) | -41.4 kcal/mol | 52.2 °C |
| GGGTTTTCGAAAGAACCC (((..(((....)))))) | -31.8 kcal/mol | 43.6 °C |
| GCGAGCGGTCGC ((((....)))) | -22.4 kcal/mol | 52 °C |
| GCTATGCGAAAGCAGAGC (((.(((....))).))) | -49 kcal/mol | 60.6 °C |
| GGGATAGGAAACCATCCC (((((.(....).))))) | -30.9 kcal/mol | 43.3 °C |
| GTGGTCGGAAACGATCAC (((.(((....))).))) | -44.6 kcal/mol | 55.7 °C |
| GACGGCGGAAACACCGTC (((((.(....).))))) | -42.4 kcal/mol | 54 °C |

| Sequence | folding enthalpy [1] | Tm [2] |
| --- | --- | --- |
| GCGCGCCCGAAAGGGCGC (((..(((....)))))) | -4.64 kcal/mol | 68.4 °C |
| GATCTTCGCCAAGATC ((((((....)))))) | -33.7 kcal/mol | 42 °C |
| GCGGATCGAAAGATCGC (((.(((....)))))) | -25.6 kcal/mol | 58.1 °C |
| GATCTGGCACCAGATC ((((((....)))))) | -41.3 kcal/mol | 55.1 °C |
| GACGAGAAATCGTC (((((....))))) | -28.1 kcal/mol | 51.2 °C |
| GAGGACGAAAGTCTCTC ((((((....))).))) | -18 kcal/mol | 46.5 °C |
| GACCACGAAAGTGCCGTC ((((((....)))..))) | -12 kcal/mol | 33.6 °C |
| GCAGAGGCGAAAGCCTGC (((..(((....)))))) | -14.5 kcal/mol | 56.7 °C |
| GTAAAACGAAAGTTATAC (((.(((....))).))) | -14.8 kcal/mol | 31.6 °C |
| GTTGGCGGAAACGTCAGC (.((.((....)).)).) | -21.6 kcal/mol | 42.3 °C |
| GATCTAGTCATAGATC ((((((....)))))) | -38.4 kcal/mol | 50 °C |
| GATCTCGTGGAGATC ((((((...)))))) | -39 kcal/mol | 54.5 °C |
| GATCGACGGGTCGATC ((((((....)))))) | -46 kcal/mol | 63.3 °C |
| GCCAGAACGAAAGTTGGC (((..(((....)))))) | -35.8 kcal/mol | 49.8 °C |
| GGTGAAGGAAACTTCGTC (..((((....))))..) | -12 kcal/mol | 26.6 °C |
| GATCGGAAGCCGATC ((((((...)))))) | -34.7 kcal/mol | 55 °C |
| GACGCTCCGAAAGGAGTC (((..(((....)))))) | -9.32 kcal/mol | 34.5 °C |
| CGAACGGAAACGTATCG ((((((....))).))) | -19.2 kcal/mol | 36.1 °C |
| CGCGCGGAAACGCTAGCG ((((((....)))..))) | -31 kcal/mol | 55.6 °C |
| GCGTCGGCACGC ((((....)))) | -10.7 kcal/mol | 56.4 °C |
| GCGTGGCGAAAGCTAGGC ((.(.((....)).).)) | -20.4 kcal/mol | 52 °C |
| GCTTGAGGAAACTTGAGC (((..((....))..))) | -16.7 kcal/mol | 33.8 °C |
| GACCGCGGAAACGCGATC ((.((((....)))).)) | -14.8 kcal/mol | 50.7 °C |
| GGAAGTACGAAAGTATCC (((..(((....)))))) | -11.1 kcal/mol | 23.4 °C |

| Sequence | folding enthalpy [1] | Tm [2] |
| --- | --- | --- |
| GCAGGGCGAAAGCCTGC (((.(((....)))))) | -20.3 kcal/mol | 68 °C |
| GCTGCAGGAAACCGCAGC (((((.(....).))))) | -32.9 kcal/mol | 57.8 °C |
| GATCGGGCTTCCGATC ((((((....)))))) | -41.2 kcal/mol | 59.4 °C |
| GACTGCGGAAACGTAGTC ((((.((....)).)))) | -39.6 kcal/mol | 52.6 °C |
| GTCTGCGAAAGCACGAC ((((((....))).))) | -21.5 kcal/mol | 50.2 °C |
| GGGTGTGGAAACACGTCC ((..(((....)))..)) | -13.6 kcal/mol | 40.1 °C |
| GTTCGAGGAAACTCGAGC (.(((((....))))).) | -21.7 kcal/mol | 49.8 °C |
| GCGTGGCGAAAGCGCCGC (((..((....))..))) | -19.1 kcal/mol | 56.2 °C |
| CCACGGAAACGTGG (((((....))))) | -21.2 kcal/mol | 69.2 °C |
| GTTTTGGGAAACCAAAAC (((((((....))))))) | -43.5 kcal/mol | 57.5 °C |
| GATCCCTACGGGATC ((((((...)))))) | -32.5 kcal/mol | 67.9 °C |
| GATCCATAATTGGATC ((((((....)))))) | -39.7 kcal/mol | 50.7 °C |
| GATCTTTTGTAAGATC ((((((....)))))) | -31.1 kcal/mol | 44.2 °C |
| GGTCTAGGAAACTAGACC (((((((....))))))) | -47.7 kcal/mol | 60.5 °C |
| GAGTCCGAAAGGAATCTC ((((((....)))..))) | -18.8 kcal/mol | 50.2 °C |
| GAGACAGGAAACTGTCCC (.(((((....))))).) | -13 kcal/mol | 39.4 °C |
| GGAGCTGAAAAGCTCC ((((((....)))))) | -37.5 kcal/mol | 68.9 °C |
| GATAACCGAAAGGTGATC (((.(((....))).))) | -27.9 kcal/mol | 47.8 °C |
| CGAGCGCGGAAACGCTCG (((..(((....)))))) | -29.8 kcal/mol | 68.5 °C |
| GGTGTAGGAAACTGTACC (((..((....))..))) | -19.3 kcal/mol | 29.6 °C |
| GATCGCAAACGCGATC ((((((....)))))) | -42.1 kcal/mol | 64.8 °C |
